Seven molecules from ChEMBL document CHEMBL2034962, “Immunosuppressive decalin derivatives from red yeast rice” (J Nat Prod, 2012) can be followed below.

Active and inactive are the calls of the source. The calls are words filed in the database; no cut-off is given here.

Series [1] deals with T-cell. The experiment in a line: Immunosuppressive activity in human T lymphocytes assessed as inhibition of PMA-ionomycin-induced cell proliferation at 10 to 100 uM after 72 hrs by BrdU-based ELISA analysis. The class given is functional. The essentials: (§1)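 Nonadherent buffy-coat T lymphocytes (Ficoll, adherence-depleted) at 10^5 cells/well in RPMI 1640 + 10% FBS, in triplicate. Costimulated with PMA–ionomycin ± compound (10–100 μM) for 72 h. BrdU added at 10 μM final, 14 h before the end. Incorporation read by ELISA. Lovastatin and simvastatin served as positive controls. Means ± SEM, one-way ANOVA.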
For orientation: ELISA stands for enzyme-linked immunosorbent assay.

Series [2] in a line: Cytotoxicity against human T lymphocytes at 10 to 100 uM after 72 hrs by MTT assay. The following applies: t-cell. The essentials: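 T cells from buffy-coat blood via Ficoll separation, with macrophages removed by adherence. Cultured at 1 × 10^5 cells/well in RPMI 1640 + 10% FBS, n = 3, with 10–100 μM compound for 72 h. MTT (5 mg/mL) added for 4 h, then dissolved in 10% SDS/50% DMF, pH 7.2. A570 read; viability = Atreated/Acontrol × 100.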

Series [3] relates to T-cell. The experiment in a line: Immunosuppressive activity in human T lymphocytes assessed as inhibition of PMA-ionomycin-induced cell proliferation after 72 hrs by BrdU-based ELISA analysis. The class given is functional. The gist of the method: as §1

`C[C@H]1C=C2C=C[C@H](C)/C(=C\CC(=O)O)[C@H]2CC1` [MONASCUSIC ACID E]: the inhibition result in the series with T-cell [1] is “Active”. Besides, in series [2], the Activity entry is given as “Non-toxic”.

As to `C[C@@H]1CC[C@@H]2[C@@H](CCC(=O)O)[C@@H](C)C=C[C@H]2C1` [HEPTAKETIDE], the inhibition result in the series with T-cell [3] was “Dose-dependent effect”. Further, the result with T-cell [1] was Active. The Activity result in series [2] was “Non-toxic”.

For the molecule `C[C@@H]1CC[C@@H]2/C(=C/CC(=O)O)[C@@H](C)C=C[C@H]2C1` [MONASCUSIC ACID C], the inhibition entry in the series on T-cell [3] was “Dose-dependent effect”. Moreover, the outcome with T-cell [1] was Active. Further, the Activity result in series [2] is on record as “Non-toxic”.

Take `C[C@H]1C=C2C=C[C@H](C)[C@H](/C=C/C(=O)O)[C@H]2CC1` [MONASCUSIC ACID D]: in the series with T-cell [3], the inhibition entry is “Dose-dependent effect”. Further, the outcome with T-cell [1] was Active. The Activity result in series [2] is “Non-toxic”.

Take `C[C@H]1C=C2C=C[C@H](C)[C@]3(CCC(=O)O3)[C@H]2CC1` (relative stereo): in the series on T-cell [1], the inhibition result was “Active”. In series [2], the Activity entry is reported as “Non-toxic”.

On to `C[C@@H]1CC[C@@H]2[C@@H](/C=C/C(=O)O)[C@@H](C)C=C[C@H]2C1` [MONASCUSIC ACID B], for which the inhibition result in the series with T-cell [3] was “Dose-dependent effect”. The outcome in the series with T-cell [1] was Active. Also, the Activity result in series [2] is recorded as “Non-toxic”.

In the case of `C[C@H]1C=C2C=C[C@H](C)[C@H](CCC(=O)O)[C@H]2CC1` [MONASCUSIC ACID A], the inhibition entry in the series with T-cell [3] is “Dose-dependent effect”. Also, the outcome in the series with T-cell [1] was Active. For the same molecule, the Activity result in series [2] is on record as “Non-toxic”.
